What was measured:
Assay type in all cases: functional
[1] = test system: CCRF-CEM; assay: Growth inhibition of human CCRF-CEM cells incubated for 48 hrs by sulforhodamine B assay
Method in brief: (§1)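 Run in the NCI-60 human tumour cell line panel with dose-response testing. GI50 was determined for each cell line from its dose-response data.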

[2] = test system: HL-60(TB); assay: Growth inhibition of human HL-60(TB) cells incubated for 48 hrs by sulforhodamine B assay; conditions: HL-60, 48 h
Method in brief: (§2)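 Run within the NCI-60 human tumour cell line panel as a dose-response screen. For each cell line the readouts are GI50, TGI and LC50. Per-line log values also feed a mean-graph analysis, in which the arithmetic mean of the log values across all lines is subtracted from each line's log value.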

[3] = test system: MOLT-4; assay: Growth inhibition of human MOLT4 cells incubated for 48 hrs by sulforhodamine B assay; conditions: MOLT-4, 48 h; method in brief: as §1
[4] = test system: A549; assay: Growth inhibition of human A549/ATCC cells incubated for 48 hrs by sulforhodamine B assay; conditions: A549, 48 h; method in brief: as §1
[5] = test system: EKVX; assay: Growth inhibition of human EKVX cells incubated for 48 hrs by sulforhodamine B assay; method in brief: as §1
[6] = test system: HOP-62; assay: Growth inhibition of human HOP62 cells incubated for 48 hrs by sulforhodamine B assay; conditions: HOP-62, 48 h; method in brief: as §1
[7] = test system: NCI-H226; assay: Growth inhibition of human NCI-H226 cells incubated for 48 hrs by sulforhodamine B assay; conditions: NCI-H226, 48 h; method in brief: as §1
[8] = test system: NCI-H23; assay: Growth inhibition of human NCI-H23 cells incubated for 48 hrs by sulforhodamine B assay; conditions: NCI-H23, 48 h; method in brief: as §1
[9] = test system: NCI-H460; assay: Growth inhibition of human NCI-H460 cells incubated for 48 hrs by sulforhodamine B assay; conditions: NCI-H460, 48 h; method in brief: as §1
[10] = test system: HCC 2998; assay: Growth inhibition of human HCC2998 cells incubated for 48 hrs by sulforhodamine B assay; conditions: HCC 2998, 48 h; method in brief: as §1
[11] = test system: HCT-15; assay: Growth inhibition of human HCT15 cells incubated for 48 hrs by sulforhodamine B assay; conditions: HCT-15, 48 h; method in brief: as §1
[12] = test system: HT-29; assay: Growth inhibition of human HT-29 cells incubated for 48 hrs by sulforhodamine B assay; conditions: HT-29, 48 h; method in brief: as §1
[13] = test system: SW-620; assay: Growth inhibition of human SW620 cells incubated for 48 hrs by sulforhodamine B assay; conditions: SW-620, 48 h
Method in brief: (§3)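 Tested in the NCI 60-human-tumour-cell-line screen using the five-dose format. GI₅₀ was derived from each cell line's dose-response. TGI and LC₅₀ were derived from the same dose-response data.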

[14] = test system: SF-268; assay: Growth inhibition of human SF268 cells incubated for 48 hrs by sulforhodamine B assay; conditions: SF-268, 48 h; method in brief: as §1
[15] = test system: SF-295; assay: Growth inhibition of human SF295 cells incubated for 48 hrs by sulforhodamine B assay; conditions: SF-295, 48 h; method in brief: as §1
[16] = test system: SNB-19; assay: Growth inhibition of human SNB19 cells incubated for 48 hrs by sulforhodamine B assay; conditions: SNB-19, 48 h; method in brief: as §1
[17] = test system: SK-MEL-2; assay: Growth inhibition of human SK-MEL-2 cells incubated for 48 hrs by sulforhodamine B assay; conditions: SK-MEL-2, 48 h; method in brief: as §1
[18] = test system: UACC-257; assay: Growth inhibition of human UACC257 cells incubated for 48 hrs by sulforhodamine B assay; conditions: UACC-257, 48 h; method in brief: as §3
[19] = test system: OVCAR-4; assay: Growth inhibition of human OVCAR4 cells incubated for 48 hrs by sulforhodamine B assay; conditions: OVCAR-4, 48 h; method in brief: as §1
[20] = test system: OVCAR-8; assay: Growth inhibition of human OVCAR8 cells incubated for 48 hrs by sulforhodamine B assay; conditions: OVCAR-8, 48 h; method in brief: as §1
[21] = test system: SK-OV-3; assay: Growth inhibition of human SKOV3 cells incubated for 48 hrs by sulforhodamine B assay; conditions: SK-OV-3, 48 h; method in brief: as §1
[22] = test system: 786-0; assay: Growth inhibition of human 786-0 cells incubated for 48 hrs by sulforhodamine B assay; conditions: 786-0, 48 h; method in brief: as §1
[23] = test system: A498; assay: Growth inhibition of human A498 cells incubated for 48 hrs by sulforhodamine B assay; conditions: A498, 48 h; method in brief: as §2
[24] = test system: ACHN; assay: Growth inhibition of human ACHN cells incubated for 48 hrs by sulforhodamine B assay; method in brief: as §1
[25] = test system: DU-145; assay: Growth inhibition of human DU145 cells incubated for 48 hrs by sulforhodamine B assay; conditions: DU-145, 48 h; method in brief: as §1
[26] = test system: MDA-MB-231; assay: Growth inhibition of human MDA-MB-231 cells incubated for 48 hrs by sulforhodamine B assay; conditions: MDA-MB-231, 48 h; method in brief: as §1
[27] = test system: BT-549; assay: Growth inhibition of human BT549 cells incubated for 48 hrs by sulforhodamine B assay; conditions: BT-549, 48 h; method in brief: as §1
[28] = test system: T47D; assay: Growth inhibition of human T47D cells incubated for 48 hrs by sulforhodamine B assay; method in brief: as §3
[29] = read-out: pLC50 (the source's name) (converted)

Compound `COC(=O)/C=C1\CC[C@H]2[C@@H](CC(=O)[C@H]3C(C)(C)[C@@H](O)CC[C@]23C)[C@H]1C` has a GI50 [1] of 1.15 µM, an LC50 [1] greater than 34.7 µM and a TGI ([1]; read-out: pTGI (converted)) of 7.59 µM. It also gave a GI50 [2] of 5.37 µM, an LC50 [2] greater than 34.7 µM and a TGI ([2]; read-out: pTGI (converted)) of 21.4 µM. The GI50 [3] was 0.813 µM, the LC50 [3] was greater than 34.7 µM and the TGI ([3]; read-out: pTGI (converted)) was 2.14 µM. The GI50 [4] was 0.603 µM, the LC50 [4] was 2.09 µM and the TGI ([4]; read-out: pTGI (converted)) was 1.12 µM. The GI50 [5] was 0.871 µM, the LC50 [5] was 11 µM and the TGI ([5]; read-out: pTGI (converted)) was 2.69 µM. It also gave a GI50 [6] of 1.1 µM, a CC50 [6, 29] of 15.1 µM and a TGI ([6]; read-out: pTGI (converted)) of 4.47 µM. It also gave a GI50 [7] of 4.79 µM, an LC50 [7] of 25.1 µM and a TGI ([7]; read-out: pTGI (converted)) of 11 µM. The GI50 [8] was 1.23 µM, the LC50 [8] was greater than 34.7 µM and the TGI ([8]; read-out: pTGI (converted)) was 7.76 µM. For the same compound, the GI50 [9] was 0.776 µM, the LC50 [9] was 5.13 µM and the TGI ([9]; read-out: pTGI (converted)) was 1.74 µM. The GI50 [10] was 10.7 µM, the LC50 [10] was greater than 34.7 µM and the TGI ([10]; read-out: pTGI (converted)) was greater than 34.7 µM. It also gave a GI50 [11] of 4.07 µM, an LC50 [11] of 30.2 µM and a TGI ([11]; read-out: pTGI (converted)) of 11 µM. The GI50 [12] was 2.24 µM, the CC50 [12, 29] was greater than 34.7 µM and the TGI ([12]; read-out: pTGI (converted)) was 10.7 µM. For the same compound, the GI50 [13] was 1.74 µM, the LC50 [13] was greater than 34.7 µM and the TGI ([13]; read-out: pTGI (converted)) was 10 µM. It also gave a GI50 [14] of 1.17 µM, an LC50 [14] of 14.5 µM and a TGI ([14]; read-out: pTGI (converted)) of 4.47 µM. For the same compound, the GI50 [15] was 1.45 µM, the LC50 [15] was greater than 34.7 µM and the TGI ([15]; read-out: pTGI (converted)) was 7.59 µM. It also gave a GI50 [16] of 9.33 µM, an LC50 [16] greater than 34.7 µM and a TGI ([16]; read-out: pTGI (converted)) greater than 34.7 µM. It also gave a GI50 [17] of 7.41 µM, an LC50 (concentration killing 50% of cells) [17] greater than 34.7 µM and a TGI ([17]; read-out: pTGI (converted)) of 28.8 µM. The GI50 [18] was 6.03 µM, the LC50 [18] was greater than 34.7 µM and the TGI ([18]; read-out: pTGI (converted)) was 16.2 µM. It also gave a GI50 [19] of 3.72 µM, an LC50 [19] greater than 34.7 µM and a TGI ([19]; read-out: pTGI (converted)) of 12.3 µM. It also gave a GI50 [20] of 1.38 µM, an LC50 [20] greater than 34.7 µM and a TGI ([20]; read-out: pTGI (converted)) of 7.24 µM. The GI50 [21] was 8.51 µM, the LC50 [21] was greater than 34.7 µM and the TGI ([21]; read-out: pTGI (converted)) was 22.9 µM. For the same compound, the GI50 [22] was 1.12 µM, the LC50 [22] was 24.5 µM and the TGI ([22]; read-out: pTGI (converted)) was 4.27 µM. It also gave an LC50 [23] greater than 34.7 µM, a TGI ([23]; read-out: pTGI (converted)) of 14.8 µM and a GI50 [24] of 0.794 µM. The LC50 [24] was 10 µM, the TGI ([24]; read-out: pTGI (converted)) was 2.19 µM and the GI50 [25] was 0.776 µM. For the same compound, the LC50 (concentration killing 50% of cells) [25] was 4.79 µM, the TGI ([25]; read-out: pTGI (converted)) was 1.74 µM and the GI50 [26] was 10.2 µM. The LC50 [26] was greater than 34.7 µM, the TGI ([26]; read-out: pTGI (converted)) was greater than 34.7 µM and the GI50 [27] was 1.26 µM. The LC50 [27] was greater than 34.7 µM, the TGI ([27]; read-out: pTGI (converted)) was 5.5 µM and the GI50 [28] was 5.37 µM. For the same compound, the LC50 [28] was greater than 34.7 µM and the TGI ([28]; read-out: pTGI (converted)) was 21.9 µM.
